# Activity calls are given as the source filed them. The calls are words filed in the database; no cut-off is given here.
# Assays:
# [1] = test system: Rattus norvegicus; test: Effective dose for half-maximal decrease in the accumulation of 5-hydroxytryptophan (5-HTP) in reserpinized rat brain striatal area by sc administration; Inactive; format: functional, organism-based
# In short: (§1)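 Male Sprague-Dawley rats (200-300 g) got reserpine 5 mg/kg sc 18 h before. The test drug (saline) was given sc or po (po rats fasted 18 h), with NSD 1015, 30 min before decapitation. DOPA and 5-HTP in limbic, striatal and hemispheral tissue were measured by HPLC-ED. ED50 (half-maximal decrease) was taken from 4-6-dose curves, with deviation estimated graphically from SEM.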
# [2] = target: T1, Dopamine receptor (Rattus norvegicus) (UniProt P25115+P19020+P30729+P18901+P61169); test: Effective dose for half-maximal decrease in the accumulation of DOPA in reserpinized rat brain limbic area by sc administration; format: functional, organism-based; in short: as §1
# [3] = test system: Rattus norvegicus; test: post-synaptic agonistic effects by increase in locomotor activity at the dose of 1.0 umol/kg, sc in reserpinized rat; format: functional
# In short: (§2)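 Male Sprague-Dawley rats (200-300 g) given reserpine 5 mg/kg sc in the neck 18 h before testing. The test compound, in 0.9% saline, was given sc in the neck (n = 4-5). Rats were placed singly in photocell motility meters right after dosing. Counts were recorded over 30 min, alongside gross behavioural observation of 5-HT and DA signs. Statistics: ANOVA with Fischer's PLSD versus reserpine controls.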
# [4] = test system: Rattus norvegicus; test: Effective dose for half-maximal decrease in the accumulation of 5-hydroxytryptophan (5-HTP) in reserpinized rat brain hemispheral area by sc administration; Inactive; format: functional, organism-based; in short: as §1
# [5] = test system: Rattus norvegicus; test: Effective dose for half-maximal decrease in the accumulation of 5-hydroxytryptophan (5-HTP) in reserpinized rat brain limbic area by sc administration; Inactive; format: functional, organism-based; in short: as §1
# [6] = species on record: Rattus norvegicus; test: DA agonist induced behavior was charecterised by increased locomotion, sniffing and licking.+ indicates low intensity of behavioral effect; format: functional, organism-based; in short: as §2
# [7] = target: T1, Dopamine receptor (Rattus norvegicus); test: Effective dose for half-maximal decrease in the accumulation of DOPA in reserpinized rat brain hemispheral area by sc administration; Inactive; format: functional, organism-based; in short: as §1
# [8] = target: T2, 5-hydroxytryptamine receptor 1A (Rattus norvegicus, UniProt P19327); test: Binding affinity against 5-hydroxytryptamine 1A receptor in homogenated rat brain tissue, using by [3H]8-OH-DPAT as radioligand; format: tissue-based
# T2 sequence (P19327 whole entry): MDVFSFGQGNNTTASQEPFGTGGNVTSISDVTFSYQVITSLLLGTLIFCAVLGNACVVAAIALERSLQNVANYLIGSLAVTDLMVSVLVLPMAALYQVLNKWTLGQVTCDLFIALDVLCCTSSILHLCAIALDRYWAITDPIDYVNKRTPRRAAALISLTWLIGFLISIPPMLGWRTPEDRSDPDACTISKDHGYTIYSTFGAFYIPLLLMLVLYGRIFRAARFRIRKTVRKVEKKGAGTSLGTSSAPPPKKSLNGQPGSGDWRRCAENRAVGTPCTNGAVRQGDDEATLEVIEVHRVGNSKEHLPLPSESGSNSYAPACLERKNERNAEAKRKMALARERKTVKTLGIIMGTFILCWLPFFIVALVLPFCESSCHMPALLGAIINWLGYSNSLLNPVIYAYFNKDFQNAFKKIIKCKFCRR
# In short: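 Rat brain homogenate was washed and preincubated in 50 mM Tris (pH 8.0) containing NaCl, CaCl2 and MgCl2, plus 10 μM pargyline. Nonspecific binding was defined with 10 μM 5-HT. Six drug concentrations (10⁻⁴-10⁻⁹ M) were tested, triplicate or single run. IC50 came from a semilog plot with linear regression.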
# [9] = target: T1, Dopamine receptor (Rattus norvegicus); test: Effective dose for half-maximal decrease in the accumulation of DOPA in reserpinized rat brain striatal area by sc administration; format: functional, organism-based; in short: as §1
# [10] = target: T1, Dopamine receptor (Rattus norvegicus); test: Effective dose for half-maximal decrease in the accumulation of DOPA in reserpinized rat brain striatal area by po administration; partial response at the highest dose tested; format: functional, organism-based; in short: as §1
# [11] = test system: Rattus norvegicus; test: post-synaptic agonistic effects by increase in locomotor activity at the dose of 50 umol/kg, sc in reserpinized rat (p<0.005); format: functional
# [12] = Effective dose for half-maximal decrease in the accumulation of 5-hydroxytryptophan (5-HTP) in reserpinized rat brain hemispheral area by sc administration; format: functional; in short: as §1
# [13] = target: D(2) dopamine receptor (Rattus norvegicus, UniProt P61169); test: Binding affinity against dopamine receptor D2 in rat brain tissue using [3H]spiperone; format: tissue-based
# In short: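 Rat striatal membranes were prepared in 50 mM potassium phosphate (pH 7.4). They were incubated with 0.5 nM [3H]spiperone (3 mg original tissue) for 10 min at 37 °C. Specific binding was defined with 10 μM 6,7-ADTN. Six drug concentrations (10⁻⁴-10⁻⁹ M) were tested, in triplicate or in a single experiment.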
# [14] = Effective dose for half-maximal decrease in the accumulation of 5-hydroxytryptophan (5-HTP) in reserpinized rat brain hemispheral area by po administration; format: functional; in short: as §1
# [15] = target: T1, Dopamine receptor (Rattus norvegicus); test: Effective dose for half-maximal decrease in the accumulation of DOPA in reserpinized rat brain striatal area by sc administration; partial response at the highest dose tested; format: functional, organism-based; in short: as §1
# [16] = target: T1, Dopamine receptor (Rattus norvegicus); test: Effective dose for half-maximal decrease in the accumulation of DOPA in reserpinized rat brain limbic area by po administration; partial response at the highest dose tested; format: functional, organism-based; in short: as §1
# [17] = Effective dose for half-maximal decrease in the accumulation of 5-hydroxytryptophan (5-HTP) in reserpinized rat brain limbic area by sc administration; format: functional; in short: as §1
# [18] = Effective dose for half-maximal decrease in the accumulation of 5-hydroxytryptophan (5-HTP) in reserpinized rat brain limbic area by po administration; format: functional; in short: as §1
# [19] = target: T1, Dopamine receptor (Rattus norvegicus); test: Effective dose for half-maximal decrease in the accumulation of DOPA in reserpinized rat brain limbic area by sc administration; partial response at the highest dose tested; format: functional, organism-based; in short: as §1
# [20] = target: T1, Dopamine receptor (Rattus norvegicus); test: Effective dose for half-maximal decrease in the accumulation of DOPA in reserpinized rat brain hemispheral area by po administration; format: functional, organism-based; in short: as §1
# [21] = Area under curve ratio was determined (po/iv); format: functional
# In short: (§3)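 Male Sprague-Dawley rats (300 g) with arterial catheters were dosed 24 h after surgery. Doses: 40 μmol/kg po by gavage and 5 μmol/kg iv, or 20 po and 1 iv. Po rats were fasted 18 h. Blood was sampled from 5 min to 12 h and measured by GC-MS after extraction at pH 11 against an internal standard, samples in duplicate. AUC po/iv came from n = 4 per route. Half-life was read graphically from the oral elimination phase.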
# [22] = Effective dose for half-maximal decrease in the accumulation of 5-hydroxytryptophan (5-HTP) in reserpinized rat brain striatal area by po administration; format: functional; in short: as §1
# [23] = Effective dose for half-maximal decrease in the accumulation of 5-hydroxytryptophan (5-HTP) in reserpinized rat brain striatal area by sc administration; format: functional; in short: as §1
# [24] = Half-lives were estimated from the elimination phase of the blood conc-time curve after oral administration; format: ADME, organism-based; conditions: whole blood; in short: as §3
# Chain of D(2) dopamine receptor (P61169 whole entry): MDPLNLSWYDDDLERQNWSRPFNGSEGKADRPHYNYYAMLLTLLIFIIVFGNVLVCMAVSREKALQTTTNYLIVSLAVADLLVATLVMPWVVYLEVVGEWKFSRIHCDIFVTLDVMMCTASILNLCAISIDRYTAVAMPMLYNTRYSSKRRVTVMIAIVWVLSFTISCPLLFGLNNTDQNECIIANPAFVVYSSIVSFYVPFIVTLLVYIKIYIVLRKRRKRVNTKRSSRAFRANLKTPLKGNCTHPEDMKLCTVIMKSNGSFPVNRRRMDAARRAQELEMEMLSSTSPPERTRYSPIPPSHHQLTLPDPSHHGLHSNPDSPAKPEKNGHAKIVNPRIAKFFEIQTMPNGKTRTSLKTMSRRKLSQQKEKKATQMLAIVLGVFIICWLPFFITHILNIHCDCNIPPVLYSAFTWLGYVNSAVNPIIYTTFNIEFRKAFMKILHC
smiles,measurement,setting,value
CCCN(CCC)C1CCc2ccc(O)cc2C1 (configuration not stated),ED50,[1],inactive
same,ED50,[2],0.03 µmol/kg
same,Counts/30,[3],160 counts/30 min
same,ED50,[4],inactive
same,ED50,[5],inactive
same,Behavioral observation,[6],Partially active
same,ED50,[7],inactive
same,Ki,[8],2800 nM
same,ED50,[9],0.03 µmol/kg
CCCN(CCC)C1CCc2cccc(OS(=O)(=O)C(F)(F)F)c2C1 (configuration not stated),ED50,[10],Weak activity
same,Counts/30,[11],110 min
same,ED50,[12],10 µmol/kg
same,Ki,[13],670 nM
same,Behavioral syndrome,[6],Partially active
same,ED50,[14],1.2 µmol/kg
same,ED50,[15],Weak activity
same,ED50,[16],Weak activity
same,ED50,[17],5.9 µmol/kg
same,ED50,[18],1.2 µmol/kg
same,ED50,[7],inactive
same,ED50,[19],Weak activity
same,ED50,[20],30 µmol/kg
same,Ratio,[21],11.2
same,ED50,[22],1.5 µmol/kg
same,Ki,[8],9.6 nM
same,ED50,[23],15 µmol/kg
same,half-life,[24],1.5 h

# Reference: ChEMBL document CHEMBL1126882, “Orally active central dopamine and serotonin receptor ligands: 5-, 6-, 7-, and 8-[[trifluoromethyl)sulfonyl]oxy]-2-(di-n-propylamino)tetralins and the formation of active metabolites in vivo” (J Med Chem, 1993)
